Activity calls are given as the source filed them.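 Rule for the calls: active = compounds cutting HCV replicon RNA in liver cells with IC50 no higher than 50000 nM; inactive = the rest.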
Tested on: Huh 7.5 HCV Rluc replicon, HCV RNA qRT-PCR, 72 h
Test: effect on HCV RNA in replicon cells – RT-PCR, Huh 7.5 Rluc replicon cells, orthogonal assay for HCV NS3 helicase inhibitor project, late-stage follow-up (AID 623968)
In short: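 material = Huh 7.5 human hepatoma cells carrying HCV Rluc replicon | times = 72 h compound exposure at 37 °C, 5% CO2 | technique = One-step TaqMan qRT-PCR of HCV 5'UTR, 1 µg total RNA input | read-out = IC50 from fitted curve of rRNA-normalized HCV RNA versus DMSO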

**Q.** For `Cc1ccc2nc(-c3ccc4nc(-c5ccc(NC(=O)c6cc(C(F)(F)F)cc(C(F)(F)F)c6)cc5)sc4c3)sc2c1S(=O)(=O)O`, which IC50 is on record?
**A.** 5 µM

**Q.** How did the IC50 turn out when `Cc1ccc2nc(-c3ccc4nc(-c5ccc(NC(=O)c6cccc(Cl)c6)cc5)sc4c3)sc2c1S(=O)(=O)O` was run?
**A.** > 25 µM (inactive)

— PubChem BioAssay AID623968 (The Scripps Research Institute Molecular Screening Center, 2012)
